# Results pooled from the literature.
# Protocols differ between the studies behind these lines.
# TNKS2: Poly [ADP-ribose] polymerase tankyrase-2 (TNKS2, Homo sapiens, UniProt Q9H2K2)
# mraY: mraY (Staphylococcus aureus, UniProt Q2FZ93)
# FLT3 ITD: Receptor-type tyrosine-protein kinase FLT3 (FLT3, Homo sapiens, UniProt P36888, ITD)
# TOP2A: DNA topoisomerase 2-alpha (TOP2A, Homo sapiens, UniProt P11388)
SMILES,target,assay,IC50
COc1cc(-c2ccccc2)ncc1C(=O)Nc1ccc2c(=O)[nH]c(-c3ccc(C(C)(C)O)cc3)nc2c1,TNKS2,"enzyme activity, inhibitor",3.46 nM
Cc1n[nH]c2ccc3nc(-c4ccc(C(=O)NCCN(C)C)cc4F)c4c(c3c12)CCCCC4,"Receptor-type tyrosine-protein kinase FLT3 (FLT3, Homo sapiens, UniProt P36888)","enzyme activity, inhibitor",138 nM
CCCCCCC#Cc1cncc(-c2nnc(SCc3cc([N+](=O)[O-])cc([N+](=O)[O-])c3)n2CCOC2OC(CN)C(O)C2O)c1 (stereo not drawn),mraY,"enzyme activity, inhibitor",78000 nM
O=C(NC1CCCCC1)c1ccc(-c2nc3ccc4[nH]ncc4c3c3c2CCCC3)cc1,FLT3 ITD,"enzyme activity, inhibitor",> 1000 nM
Cc1cc(C(=O)N2CC(N3CCN(C(=O)c4nccs4)CC3)C2)ccc1-c1ccc(F)c(Cl)c1,"Monoglyceride lipase (MGLL, Homo sapiens, UniProt Q99685)","enzyme activity, inhibitor, fluorescence",5.15 nM
C=CCn1c(=O)c2cnc(Nc3ccc(N4CCN(C)CC4)cc3)nc2n1-c1ccc2c(n1)[C@@](O)(CC)CC2,"Serine/threonine-protein kinase PLK1 (PLK1, Homo sapiens, UniProt P53350)","target engagement in cells, BRET",> 10000 nM
CN(C)c1cccc(Nc2nc(-c3ccncc3)nc3c2CNCC3)c1,TOP2A,"enzyme activity, inhibitor",140000 nM
CC(C)(O)c1ccc(-c2nc3cc(NC(=O)c4cnc(OCc5ccccc5)nc4)ccc3c(=O)[nH]2)cc1,TNKS2,"enzyme activity, inhibitor",16.3 nM
Cc1n[nH]c2ccc3nc(-c4ccc(C(=O)NCCN(C)C)cc4)c4c(c3c12)CCCCC4,"Receptor-type tyrosine-protein kinase FLT3 (FLT3, Homo sapiens, UniProt P36888, D835Y)","enzyme activity, inhibitor",34 nM
Fc1cccc(Nc2nc(-c3ccncc3)nc3c2CNCC3)c1,TOP2A,"enzyme activity, inhibitor",25000 nM
CCCCCCC#Cc1cncc(-c2nnc(SCc3cc([N+](=O)[O-])cc([N+](=O)[O-])c3)n2CCCN)c1,mraY,"enzyme activity, inhibitor",25000 nM
CN(C)CCNC(=O)c1ccc(-c2nc3ccc4[nH]ncc4c3c3c2CCC3)cc1,FLT3 ITD,"enzyme activity, inhibitor",659 nM
CNc1cccc(Nc2nc(-c3ccncc3)nc3c2CNCC3)c1,TOP2A,"enzyme activity, inhibitor",160000 nM
CC(C)(O)c1ccc(-c2nc3cc(NC(=O)c4ccc(-c5ccccc5)nc4)ccc3c(=O)[nH]2)cc1,TNKS2,"enzyme activity, inhibitor",10.6 nM
CN(C)CCNC(=O)c1ccc(-c2nc3ccc4[nH]ncc4c3c3c2CCCCC3)cc1,"Receptor-type tyrosine-protein kinase FLT3 (FLT3, Homo sapiens, UniProt P36888, F691L)","enzyme activity, inhibitor",287 nM
